What was measured:
[1] = Half-life (hydrolysis) in human blood; type: ADME
[2] = target: T1, Angiotensin-converting enzyme (Oryctolagus cuniculus) (UniProt P12822); test: Inhibitory activity towards purified rabbit lung Angiotensin I converting enzyme
T1 sequence (whole entry): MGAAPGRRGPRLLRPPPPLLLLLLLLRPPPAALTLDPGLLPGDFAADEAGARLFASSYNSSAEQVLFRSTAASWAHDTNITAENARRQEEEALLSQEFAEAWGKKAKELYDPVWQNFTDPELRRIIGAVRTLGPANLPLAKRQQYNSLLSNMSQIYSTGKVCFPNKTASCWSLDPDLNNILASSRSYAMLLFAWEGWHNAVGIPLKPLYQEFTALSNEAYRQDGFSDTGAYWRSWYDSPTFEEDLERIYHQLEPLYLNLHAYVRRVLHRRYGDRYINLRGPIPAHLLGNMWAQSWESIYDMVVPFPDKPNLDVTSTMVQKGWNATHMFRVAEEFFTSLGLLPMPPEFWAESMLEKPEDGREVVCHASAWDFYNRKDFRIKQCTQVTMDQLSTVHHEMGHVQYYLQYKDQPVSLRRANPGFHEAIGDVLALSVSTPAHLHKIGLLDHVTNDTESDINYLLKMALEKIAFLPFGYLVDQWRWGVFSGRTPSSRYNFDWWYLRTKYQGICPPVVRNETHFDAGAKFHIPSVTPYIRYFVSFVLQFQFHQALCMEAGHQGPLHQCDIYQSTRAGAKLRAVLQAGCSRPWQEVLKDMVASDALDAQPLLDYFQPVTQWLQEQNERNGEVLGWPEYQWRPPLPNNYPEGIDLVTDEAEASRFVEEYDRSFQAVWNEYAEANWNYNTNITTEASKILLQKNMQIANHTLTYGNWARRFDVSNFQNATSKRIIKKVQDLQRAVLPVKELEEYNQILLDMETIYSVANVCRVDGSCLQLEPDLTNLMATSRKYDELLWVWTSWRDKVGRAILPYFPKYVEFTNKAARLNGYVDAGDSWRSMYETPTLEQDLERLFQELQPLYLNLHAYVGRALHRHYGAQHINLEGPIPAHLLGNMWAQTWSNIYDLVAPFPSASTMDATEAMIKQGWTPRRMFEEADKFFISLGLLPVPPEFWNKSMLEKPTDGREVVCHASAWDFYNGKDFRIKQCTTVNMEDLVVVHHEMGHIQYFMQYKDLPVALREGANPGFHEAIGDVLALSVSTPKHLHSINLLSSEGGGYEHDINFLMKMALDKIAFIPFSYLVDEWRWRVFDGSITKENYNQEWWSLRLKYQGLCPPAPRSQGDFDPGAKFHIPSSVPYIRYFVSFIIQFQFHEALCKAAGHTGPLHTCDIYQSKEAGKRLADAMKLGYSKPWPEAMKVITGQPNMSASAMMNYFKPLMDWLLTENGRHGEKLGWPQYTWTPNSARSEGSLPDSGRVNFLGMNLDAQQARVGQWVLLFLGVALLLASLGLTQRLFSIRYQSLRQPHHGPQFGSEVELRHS
In short: (§1)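 Purified rabbit lung ACE was used, following a published method with two changes: Zn2+ (20 μM) was added to the purified enzyme, and the substrate was radiolabeled. The read-out was inhibition of enzyme activity.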

[3] = target: T1, Angiotensin-converting enzyme (Oryctolagus cuniculus); test: Inhibitory activity towards purified rabbit lung angiotensin I converting enzyme; no inhibition at 10 e-5 M
[4] = target: T1, Angiotensin-converting enzyme (Oryctolagus cuniculus); test: Inhibitory activity towards purified rabbit lung angiotensin I converting enzyme; in short: as §1
[5] = target: T1, Angiotensin-converting enzyme (Oryctolagus cuniculus); test: Inhibitory activity towards purified rabbit lung angiotensin I converting enzyme at 10 e-4 M

Row | half-life [1] [min] | IC50 [2] [nM] | IC50 [4] [nM] | SMILES | further results
1 | > 60 | 3.2 |  | C[C@H](CS)C(=O)O[C@@H](CSCc1ccccc1)C(=O)O | 
2 | 37 |  | 2 | CCC(CC)SC[C@H](OC(=O)[C@H](C)CS)C(=O)O | 
3 | 14 |  | 5.7 | CSC[C@H](OC(=O)[C@H](C)CS)C(=O)O | 
4 | 27 | 1.8 |  | C[C@H](CS)C(=O)O[C@@H](CSC1CCCC1)C(=O)O | 
5 | 23 | 10.6 |  | C[C@H](CS)C(=O)O[C@@H](Cc1ccccc1)C(=O)O | 

Second part, the compound before the results:

Row | SMILES | half-life [1] [min] | IC50 [2] [nM] | IC50 [4] [nM] | further results
6 | CSC[C@H](O)C(=O)O |  |  |  | inhibition [3]: no inhibition at 10 e-5 M
7 | C[C@H](CS)C(=O)N1CCC[C@H]1C(=O)O |  | 2.7 |  | 
8 | CC(C)SC[C@H](OC(=O)[C@H](C)CS)C(=O)O | 20 |  | 2.8 | 
9 | C[C@H](CS)C(=O)OCC(=O)O | 53 |  | 123 | 
10 | C[C@H](CS)C(=O)N[C@@H](Cc1ccccc1)C(=O)O | > 60 | 84.7 |  | 
11 | C[C@H](CS)C(=O)O |  |  |  | inhibition [5]: 30%

Reference: ChEMBL document CHEMBL1125310, “(R)-2-(3-mercapto-2(S)-methyl-1-oxo-propoxy)-3-(methylthio)propanoic acid, the first ultra-short-acting angiotensin converting enzyme inhibitor” (J Med Chem, 1992)
